Converted amounts (≈) assume the structure as drawn.
Columns and labels:
[1] = Association constant of compound was evaluated at pH 5; assay type: ADME
Procedure, shortened: (§1)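 UV difference spectroscopy: Ac₂-L-Lys-D-Ala-D-Ala was added to antibiotic at 30 μM (initial) in 10% MeOH/sodium phosphate buffer (pH 5 or pH 9). Double-beam spectrophotometer, 4-cm nonthermostated cells, 24 ± 2 °C. ΔA was monitored at 294 nm, and Ka was taken from the slope of a Scatchard plot.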

[2] = system: Staphylococcus aureus; assay: Minimum inhibitory concentration against Staphylococcus aureus Tour evaluated in vitro; assay type: functional
Procedure, shortened: (§2)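 Twofold broth microdilution in Oxoid Iso-Sensitest broth, final inoculum ~10⁴ cfu/mL, overnight at 37 °C. MIC (μg/mL) was read as the lowest concentration with no visible growth. Coagulase-negative staphylococci were identified by API STAPH per Kloos and Schleifer.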

[3] = system: Enterococcus faecalis; assay: Minimum inhibitory concentration against Streptococcus faecalis ATCC 7080 evaluated in vitro; assay type: functional; procedure, shortened: as §2
[4] = system: Streptococcus pyogenes; assay: Minimum inhibitory concentration against Streptococcus pyogenes C 203 evaluated in vitro; assay type: functional
Procedure, shortened: (§3)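 Twofold broth microdilution in Difco Todd-Hewitt broth, final inoculum ~10⁴ cfu/mL, overnight at 37 °C. MIC (μg/mL) was read as the lowest concentration showing no visible growth.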

[5] = system: Streptococcus pneumoniae; assay: Minimum inhibitory concentration against Streptococcus pneumoniae UC 41 evaluated in vitro; assay type: functional; procedure, shortened: as §3
[6] = system: Staphylococcus epidermidis; assay: Minimum inhibitory concentration against Staphylococcus epidermis ATCC 12228 evaluated in vitro; assay type: functional; procedure, shortened: as §2
[7] = Association constant of compound was evaluated at pH 9; assay type: ADME; procedure, shortened: as §1
[8] = system: Streptococcus pyogenes; assay: Minimum inhibitory concentration administered subcutaneously against Streptococcus pyogenes C203 in mouse; details: sc
[9] = system: Streptococcus pyogenes; assay: Minimum inhibitory concentration against Streptococcus pyogenes C203 evaluated in vivo(mouse); assay type: functional
Procedure, shortened: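 Mice in groups of five were infected intraperitoneally with S. pyogenes C 203, with inoculum set so untreated animals die of septicemia within 48 h. A single subcutaneous treatment was given immediately after infection. ED₅₀ was calculated from the percentage surviving at each dose on day 7.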

[10] = system: Staphylococcus epidermidis; assay: Minimum inhibitory concentration against Staphylococcus epidermis L1378 evaluated in vitro; assay type: functional; procedure, shortened: as §2
[11] = system: Staphylococcus hominis; assay: Minimum inhibitory concentration against Staphylococcus hominis L1070 evaluated in vitro; assay type: functional; procedure, shortened: as §2
[12] = system: Staphylococcus simulans; assay: Minimum inhibitory concentration against Staphylococcus simulans L785 evaluated in vitro; assay type: functional; procedure, shortened: as §2
[13] = system: Staphylococcus haemolyticus; assay: Minimum inhibitory concentration against Staphylococcus haemolyticus L1520 evaluated in vitro; assay type: functional; procedure, shortened: as §2
[14] = system: Staphylococcus warneri; assay: Minimum inhibitory concentration against Staphylococcus warneri L1375 evaluated in vitro; assay type: functional; procedure, shortened: as §2
[15] = system: Staphylococcus simulans; assay: Minimum inhibitory concentration against Staphylococcus simulans L1142 evaluated in vitro; assay type: functional; procedure, shortened: as §2
[16] = Staphylococcus aureus, read-out: MIC
[17] = Streptococcus pyogenes, read-out: MIC
[18] = Streptococcus pneumoniae, read-out: MIC
[19] = Staphylococcus epidermidis, ATCC 12228, read-out: MIC

Row | Structure (SMILES) | Ka [1] [M⁻¹] | MIC [2, 16] [µg/mL] | MIC [3] [µg/mL] | MIC [4, 17] [µg/mL] | MIC [5, 18] [µg/mL] | MIC [6, 19] [µg/mL] | Ka [7] [M⁻¹] | ED50 [8] [mg/kg] | ED50 [9] [mg/kg] | MIC [10] [µg/mL] | MIC [11] [µg/mL] | MIC [12] [µg/mL] | MIC [13] [µg/mL] | MIC [14] [µg/mL] | MIC [15] [µg/mL] | MIC [2] [µg/mL] | MIC [4] [µg/mL] | MIC [5] [µg/mL] | MIC [6] [µg/mL]
1 | CCCCC/C=C/CCC(=O)N[C@@H]1[C@H](Oc2c3cc4cc2Oc2ccc(cc2Cl)CC2NC(=O)[C@H](N)c5ccc(O)c(c5)Oc5cc(O)cc(c5)C(NC2=O)C(=O)NC4C(=O)NC2C(=O)/N=C(\Cc4ccc(c(Cl)c4)O3)C(=O)N[C@H](C(=O)O)c3cc(O)cc(O[C@H]4O[C@H](CO)[C@@H](O)[C@@H](O)[C@@H]4O)c3-c3cc2ccc3O)O[C@@H](CO)[C@@H](O)[C@@H]1O (some centres not stated) | 390000 | 0.5 (≈ 0.302 µM) | 1 (≈ 0.604 µM) | 0.063 (≈ 0.038 µM) | 0.063 (≈ 0.038 µM) | 0.25 (≈ 0.151 µM) | 60000 | 0.35 | – | – | – | – | – | – | – | – | – | – | –
2 | CC(=O)N[C@@H]1[C@H](O[C@@H]2c3ccc(c(Cl)c3)Oc3cc4cc(c3O)Oc3ccc(cc3Cl)C[C@H]3NC(=O)[C@H](N)c5ccc(O)c(c5)Oc5cc(O)cc(c5)[C@H](NC3=O)C(=O)N[C@H]4C(=O)N[C@H]3C(=O)N[C@@H]2C(=O)N[C@H](C(=O)O)c2cc(O)cc(O)c2-c2cc3ccc2O)O[C@@H](CO)[C@@H](O)[C@@H]1O | 2.6e+06 | 0.5 (≈ 0.357 µM) | 1 (≈ 0.713 µM) | 0.5 (≈ 0.357 µM) | 1 (≈ 0.713 µM) | 0.125 (≈ 0.0892 µM) | 32000 | – | – | – | – | – | – | – | – | – | – | – | –
3 | CC(=O)N[C@@H]1[C@H](O[C@@H]2c3ccc(c(Cl)c3)Oc3cc4cc(c3O)Oc3ccc(cc3Cl)C[C@H]3NC(=O)[C@H](N)c5ccc(O)c(c5)Oc5cc(O)cc(c5)[C@H](NC3=O)C(=O)N[C@H]4C(=O)N[C@H]3C(=O)N[C@@H]2C(=O)N[C@H](C(=O)O)c2cc(O)cc(O[C@H]4O[C@H](CO)[C@@H](O)[C@@H](O)[C@@H]4O)c2-c2cc3ccc2O)O[C@@H](CO)[C@@H](O)[C@@H]1O | 1200000 | 0.25 (≈ 0.16 µM) | 2 (≈ 1.28 µM) | 0.5 (≈ 0.32 µM) | 0.5 (≈ 0.32 µM) | 0.25 (≈ 0.16 µM) | 90000 | – | – | – | – | – | – | – | – | – | – | – | –
4 | N[C@H]1C(=O)NC2Cc3ccc(c(Cl)c3)Oc3cc4cc(c3O)Oc3ccc(cc3Cl)C/C3=N\C(=O)C(NC(=O)C4NC(=O)C(NC2=O)c2cc(O)cc(c2)Oc2cc1ccc2O)c1ccc(O)c(c1)-c1c(O)cc(O)cc1[C@@H](C(=O)O)NC3=O (some centres not stated) | 100000 | 0.25 (≈ 0.212 µM) | – | 1 (≈ 0.847 µM) | 1 (≈ 0.847 µM) | 0.125 (≈ 0.106 µM) | – | – | 5 | 0.125 (≈ 0.106 µM) | 0.125 (≈ 0.106 µM) | 0.125 (≈ 0.106 µM) | 0.5 (≈ 0.423 µM) | 1 (≈ 0.847 µM) | 0.125 (≈ 0.106 µM) | – | – | – | –
5 | CCCCC/C=C/CCC(=O)N[C@@H]1[C@H](Oc2c3cc4cc2Oc2ccc(cc2Cl)[C@@H](O[C@@H]2O[C@@H](CO)[C@@H](O)[C@H](O)[C@@H]2NC(C)=O)[C@@H]2NC(=O)[C@H](NC(=O)[C@@H]4NC(=O)[C@H]4NC(=O)[C@@H](Cc5ccc(c(Cl)c5)O3)NC(=O)[C@H](N)c3ccc(O)c(c3)Oc3cc(O)cc4c3)c3ccc(O)c(c3)-c3c(O[C@H]4O[C@H](CO)[C@@H](O)[C@@H](O)[C@@H]4O)cc(O)cc3[C@@H](C(=O)O)NC2=O)O[C@@H](CO)[C@@H](O)[C@@H]1O | 1600000 | 0.125 (≈ 0.0666 µM) | 0.125 (≈ 0.0666 µM) | 0.063 (≈ 0.0336 µM) | 0.063 (≈ 0.0336 µM) | 0.25 (≈ 0.133 µM) | 2.1e+06 | 0.18 | – | 0.5 (≈ 0.266 µM) | 0.25 (≈ 0.133 µM) | 0.25 (≈ 0.133 µM) | 4 (≈ 2.13 µM) | 2 (≈ 1.07 µM) | 0.125 (≈ 0.0666 µM) | – | – | – | –
6 | N[C@H]1C(=O)NC2Cc3ccc(c(Cl)c3)Oc3cc4cc(c3O)Oc3ccc(cc3Cl)C/C3=N\C(=O)C(NC(=O)C4NC(=O)C(NC2=O)c2cc(O)cc(c2)Oc2cc1ccc2O)c1ccc(O)c(c1)-c1c(O[C@H]2O[C@H](CO)[C@@H](O)[C@@H](O)[C@@H]2O)cc(O)cc1[C@@H](C(=O)O)NC3=O (some centres not stated) | 380000 | 0.25 (≈ 0.186 µM) | 1 (≈ 0.745 µM) | 2 (≈ 1.49 µM) | 2 (≈ 1.49 µM) | 0.5 (≈ 0.372 µM) | 61000 | 5.8 | – | – | – | – | – | – | – | – | – | – | –
7 | N[C@H]1C(=O)NC2Cc3ccc(c(Cl)c3)Oc3cc4cc(c3O)Oc3ccc(cc3Cl)/C=C3\NC(=O)C(NC(=O)C4NC(=O)C(NC2=O)c2cc(O)cc(c2)Oc2cc1ccc2O)c1ccc(O)c(c1)-c1c(O)cc(O)cc1[C@@H](C(=O)O)NC3=O (stereo in doubt; 4) | < 100 | – | – | – | – | – | < 100 | – | – | – | – | – | – | – | – | 1 (≈ 0.847 µM) | 4 (≈ 3.39 µM) | 4 (≈ 3.39 µM) | 0.125 (≈ 0.106 µM)
8 | N[C@H]1C(=O)NC2Cc3ccc(c(Cl)c3)Oc3cc4cc(c3O)Oc3ccc(cc3Cl)/C=C3\NC(=O)C(NC(=O)C4NC(=O)C(NC2=O)c2cc(O)cc(c2)Oc2cc1ccc2O)c1ccc(O)c(c1)-c1c(O)cc(O)cc1[C@@H](C(=O)O)NC3=O (stereo in doubt; 5) | – | 2 (≈ 1.69 µM) | 16 (≈ 13.5 µM) | 8 (≈ 6.77 µM) | 8 (≈ 6.77 µM) | – | < 100 | – | – | – | – | – | – | – | – | – | – | – | 0.5 (≈ 0.423 µM)
9 | N[C@H]1C(=O)N[C@@H]2Cc3ccc(c(Cl)c3)Oc3cc4cc(c3O)Oc3ccc(cc3Cl)[C@@H](O)[C@@H]3NC(=O)[C@H](NC(=O)[C@@H]4NC(=O)[C@@H](NC2=O)c2cc(O)cc(c2)Oc2cc1ccc2O)c1ccc(O)c(c1)-c1c(O)cc(O)cc1[C@@H](C(=O)O)NC3=O [TEICOPLANIN AGLYCON] | 2.5e+06 | 0.063 (≈ 0.0525 µM) | 0.125 (≈ 0.104 µM) | 0.125 (≈ 0.104 µM) | 0.125 (≈ 0.104 µM) | 0.016 (≈ 0.0133 µM) | 30000 | 0.95 | – | 0.063 (≈ 0.0525 µM) | 0.063 (≈ 0.0525 µM) | 0.063 (≈ 0.0525 µM) | 0.125 (≈ 0.104 µM) | 0.25 (≈ 0.209 µM) | 0.063 (≈ 0.0525 µM) | – | – | – | –
